Data taken from ChEMBL document CHEMBL2407023, “trans-Resveratrol in Gnetum gnemon protects against oxidative-stress-induced endothelial senescence” (J Nat Prod, 2013).
The source made the active and inactive calls.

What was measured:
HUVEC [1] = experiment: Inhibition of H2O2-induced HUVEC senescence pretreated for 1 day followed by compound washout and H2O2-treatment measured after 10 days by SA-beta galactosidase staining-based assay; format: functional, cell-based; settings: Homo sapiens
How it was run: (§1)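 HUVEC at PDL 10−11 were grown to 80% confluence and pretreated 1 day with compound at 100 μmol/L (vehicle 0.05% DMSO). After washing, they received 100 μmol/L H2O2 for 1 h and were reseeded at 1 × 10^6 per dish. Culture continued 10 days with compound. Fixed cells were scored for SA-βgal-positive proportion, with hematoxylin counterstain for morphology; n = 3.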

HUVEC [2] = experiment: Effect on SIRT1 expression in H2O2-induced HUVEC pretreated for 1 day followed by compound washout and H2O2-treatment measured after 10 days by immunoblotting analysis; format: functional, cell-based; settings: Homo sapiens
How it was run: (§2)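 HUVEC at PDL 10−11 were pretreated 1 day with compound at 100 μmol/L in EGM-2 (vehicle 0.05% DMSO). Cells were washed and exposed to 100 μmol/L H2O2 for 1 h. They were then reseeded and cultured 10 days with compound. Lysates were made in Tris/NP40/SDS buffer with protease and phosphatase inhibitors and immunoblotted. β-actin was the loading reference, with ECL detection.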

HUVEC [3] = experiment: Inhibition of H2O2-induced HUVEC senescence assessed as change in cellular morphology pretreated for 1 day followed by compound washout and H2O2-treatment measured after 10 days by hematoxylin staining-based assay; format: functional, cell-based; settings: Homo sapiens; how it was run: as §1
HUVEC [4] = experiment: Effect on eNOS expression in H2O2-induced HUVEC pretreated for 1 day followed by compound washout and H2O2-treatment measured after 10 days by immunoblotting analysis; format: functional, cell-based; settings: Homo sapiens; how it was run: as §2
[5] = molecular target: T1, NAD-dependent protein deacetylase sirtuin-1 (Homo sapiens) (UniProt Q96EB6); experiment: Induction of SIRT1-mediated NRF-1 expression in H2O2-induced HUVEC pretreated for 1 day followed by compound washout and H2O2-treatment measured after 10 days by RT-PCR analysis; format: cell-based
T1 sequence (whole entry): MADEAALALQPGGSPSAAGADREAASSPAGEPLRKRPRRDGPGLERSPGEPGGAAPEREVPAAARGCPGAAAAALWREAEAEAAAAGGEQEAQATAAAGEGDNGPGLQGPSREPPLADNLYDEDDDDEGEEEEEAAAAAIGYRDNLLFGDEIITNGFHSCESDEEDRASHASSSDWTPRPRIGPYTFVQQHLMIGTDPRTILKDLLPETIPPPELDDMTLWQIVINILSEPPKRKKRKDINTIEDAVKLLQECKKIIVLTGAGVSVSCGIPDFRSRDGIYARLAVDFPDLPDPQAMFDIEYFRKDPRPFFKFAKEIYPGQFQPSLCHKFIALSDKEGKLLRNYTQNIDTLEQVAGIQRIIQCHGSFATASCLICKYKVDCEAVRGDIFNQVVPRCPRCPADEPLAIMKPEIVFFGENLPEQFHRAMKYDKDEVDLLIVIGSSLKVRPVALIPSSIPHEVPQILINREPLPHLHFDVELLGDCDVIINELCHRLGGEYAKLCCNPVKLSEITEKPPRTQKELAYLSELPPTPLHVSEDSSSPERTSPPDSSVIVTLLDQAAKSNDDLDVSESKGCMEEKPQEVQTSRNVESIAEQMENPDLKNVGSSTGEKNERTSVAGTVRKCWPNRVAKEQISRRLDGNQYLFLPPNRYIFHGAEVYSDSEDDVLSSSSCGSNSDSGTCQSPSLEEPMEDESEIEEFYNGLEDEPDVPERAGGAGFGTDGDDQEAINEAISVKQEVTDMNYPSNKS
How it was run: (§3)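 HUVEC were treated with compound at 100 μmol/L and H2O2 as in the senescence protocol. Total RNA was DNase-treated, then reverse transcribed with random hexamers and oligo d(T). mRNA was quantified by SYBR green real-time PCR relative to β-actin. Primer quality was checked by dissociation curves, standard-curve slopes and no-RT reactions.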

[6] = molecular target: T1, NAD-dependent protein deacetylase sirtuin-1 (Homo sapiens); experiment: Induction of SIRT1-mediated TFAM expression in H2O2-induced HUVEC pretreated for 1 day followed by compound washout and H2O2-treatment measured after 10 days by RT-PCR analysis; format: cell-based; how it was run: as §3
HUVEC [7] = experiment: Effect on PAI-1 expression in H2O2-induced HUVEC pretreated for 1 day followed by compound washout and H2O2-treatment measured after 10 days by immunoblotting analysis; format: functional, cell-based; settings: Homo sapiens; how it was run: as §2
HUVEC [8] = experiment: Effect on p53 expression in H2O2-induced HUVEC pretreated for 1 day followed by compound washout and H2O2-treatment measured after 10 days by immunoblotting analysis; format: functional, cell-based; settings: Homo sapiens; how it was run: as §2
[9] = molecular target: T1, NAD-dependent protein deacetylase sirtuin-1 (Homo sapiens); experiment: Activation of SIRT1 (unknown origin) by fluorescence assay
How it was run: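 HUVEC exposed to compounds at 100 μmol/L were assayed for SIRT1 activity with a fluorescent SIRT1 activity kit, following the manufacturer's protocol. NAD+ was the positive control. Comparison was against vehicle control, n = 3.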

HUVEC [10] = experiment: Induction of mitochondrial biogenesis in H2O2-induced HUVEC at 100 umol/L pretreated for 1 day followed by compound washout and H2O2-treatment measured after 10 days by MitoTracker Red staining-based assay; format: functional, cell-based; settings: Homo sapiens
How it was run: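 HUVEC were grown in chamber slides to 80% confluence and treated with compound at 100 μmol/L plus H2O2. At 10 days after H2O2, cells were stained 15 min with 100 nM MitoTracker Red CMXRos in prewarmed medium. Nuclei were counterstained with DAPI and cells imaged by fluorescence microscopy.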

Oc1ccc(/C=C/c2cc(O)cc(O)c2)cc1
active: inhibition (HUVEC [1]) | Activity (HUVEC [2]) | inhibition (HUVEC [3]) | Activity (HUVEC [4]) | Activity [5] | Activity [6] | Activity (HUVEC [7]) | Activity (HUVEC [8]) | Activity [9] | Activity (HUVEC [10])
